Assay results as given in ChEMBL document CHEMBL1147133, “Identification of anthranilic acid derivatives as a novel class of allosteric inhibitors of hepatitis C NS5B polymerase” (J Med Chem, 2007).

How the values were obtained:
Hepatitis C virus [1] = assay: Inhibition of HCV 1b BK NS5B delta21 RNA polymerase expressed in Escherichia coli; set-up: species or system Hepatitis C virus subtype 1b
[2] = Cytotoxicity against Huh7 cells by MTS assay; format: cell-based; settings: Homo sapiens, Huh-7
Hepatitis C virus [3] = assay: Antiviral activity in Huh7 cells containing HCV 1b BB7 replicon; format: functional, organism-based, Hepacivirus hominis; settings: genotype 1b, Huh-7
Method in brief: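 Huh7 cells carrying the genotype 1b BB7 replicon were exposed to increasing compound concentrations for 3 days in DMEM with 2% FCS and no G418. HCV, ribosomal and GAPDH mRNA levels were measured by quantitative TaqMan RT-PCR. Values are averages of at least three determinations.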

[4] = Inhibition of RNA polymerase 2; set-up: species or system Homo sapiens
[5] = Inhibition of human DNA polymerase beta
Method in brief: (§1)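 The enzyme was incubated with compound in buffer containing four dNTPs spiked with [α-33P]TTP, with dNTPs and templates at their respective Km levels. Templates were poly(dA)-oligo(dT)12 for HIV RT, activated calf thymus DNA for CT pol α and human pol α/β, and singly primed M13 DNA for human pol γ. Reactions ran 1-2 h at 37 °C, and filtered product was counted. Values are averages of at least three determinations.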

[6] = Inhibition of human DNA polymerase gamma; method in brief: as §1
[7] = Inhibition of human DNA polymerase alpha; method in brief: as §1
[8] = Inhibition of calf thymus DNA polymerase alpha; set-up: species or system Bos taurus; method in brief: as §1
[9] = Inhibition of HIV reverse transcriptase; set-up: species or system Human immunodeficiency virus; method in brief: as §1

IC50 (Hepatitis C virus [1])	IC50 (Hepatitis C virus [3])	Compound	IC50 [2]	also measured
> 33 µM	–	O=C(COc1ccc(Cl)cc1)Nc1cccc(C(=O)O)c1	–	–
7.47 µM	–	CC(=O)c1cc(F)c(C)cc1NCC(=O)Nc1ccccc1C(=O)O	–	–
5.1 µM	–	N#Cc1ccc(OCC(=O)Nc2ccccc2C(=O)O)cc1	–	–
1.27 µM	> 11 µM	O=C(COc1cc(F)c(F)cc1F)Nc1ccccc1C(=O)O	> 115 µM	–
> 31 µM	–	COC(=O)c1ccccc1NC(=O)COc1ccc(Cl)cc1	–	–
0.11 µM	> 11 µM	Cc1cc(OCC(=O)Nc2ccccc2C(=O)O)c(Br)cc1Cl	> 115 µM	–
0.2 µM	13 µM	O=C(CNc1ccc(Cl)c(Cl)c1)Nc1ccccc1C(=O)O	47 µM	–
0.45 µM	> 11 µM	O=C(COc1ccc(Cl)cc1Cl)Nc1ccccc1C(=O)O	> 115 µM	–
–	2 µM	CC(=O)c1cc(F)c(Cl)cc1NCC(=O)Nc1ccccc1C(=O)O	> 137 µM	IC50 [4]: > 137 µM; IC50 [5]: > 137 µM; IC50 [6]: > 27 µM; IC50 [7]: > 137 µM; IC50 [8]: > 137 µM; IC50 [9]: > 137 µM
0.022 µM	30 µM	CC(=O)c1cc(Br)c(Cl)cc1NCC(=O)Nc1ccccc1C(=O)O	> 117 µM	–
0.76 µM	–	C[C@H](Oc1ccc(Cl)cc1)C(=O)Nc1ccccc1C(=O)O	–	–
3.23 µM	–	O=C(COc1ccc(Br)cc1)Nc1ccccc1C(=O)O	–	–
3.36 µM	–	CCC(=O)c1cc(Cl)ccc1NCC(=O)Nc1ccccc1C(=O)O	–	–
0.21 µM	32 µM	CC(=O)c1cc(C)c(C)cc1NCC(=O)Nc1ccccc1C(=O)O	> 147 µM	–
0.032 µM	5 µM	CCc1cc(NCC(=O)Nc2ccccc2C(=O)O)c(C(C)=O)cc1Cl	44 µM	–
1.05 µM	30 µM	CC(=O)c1cc(C)c(Cl)cc1NCC(=O)Nc1ccccc1C(=O)O	> 139 µM	–
0.86 µM	> 11 µM	CC(=O)c1ccc(Cl)cc1OCC(=O)Nc1ccccc1C(=O)O	> 115 µM	–
0.01 µM	2 µM	CC(=O)c1cc(F)c(Br)cc1NCC(=O)Nc1ccccc1C(=O)O	> 122 µM	IC50 [4]: > 122 µM; IC50 [5]: > 122 µM; IC50 [6]: > 24 µM; IC50 [7]: > 122 µM; IC50 [8]: > 122 µM; IC50 [9]: > 122 µM
> 30 µM	–	CC(C)(Oc1ccc(Cl)cc1)C(=O)Nc1ccccc1C(=O)O	–	–
0.03 µM	10 µM	CC(=O)c1cc(Cl)c(Cl)cc1NCC(=O)Nc1ccccc1C(=O)O	123 µM	–
0.23 µM	> 11 µM	CC(=O)c1cc(F)c(Cl)cc1OCC(=O)Nc1ccccc1C(=O)O	> 115 µM	–
0.14 µM	> 11 µM	CC(=O)c1cc(Cl)c(C)cc1OCC(=O)Nc1ccccc1C(=O)O	> 115 µM	–

IC50 (Hepatitis C virus [1])	IC50 (Hepatitis C virus [3])	Compound	IC50 [2]	also measured
0.87 µM	–	O=C(CNc1cccc(Br)c1)Nc1ccccc1C(=O)O	–	–
0.03 µM	> 11 µM	O=C(COc1cc(Cl)c(Cl)cc1Cl)Nc1ccccc1C(=O)O	> 115 µM	–
0.17 µM	14 µM	CN(CC(=O)Nc1ccccc1C(=O)O)c1ccc(Cl)c(Cl)c1	47 µM	–
0.21 µM	40 µM	O=C(CNc1ccc(F)c(Cl)c1)Nc1ccccc1C(=O)O	155 µM	–
35 µM	–	COc1ccc(OCC(=O)Nc2ccccc2C(=O)O)cc1	–	–
2.8 µM	> 11 µM	CC(=O)c1cc(C)ccc1OCC(=O)Nc1ccccc1C(=O)O	> 115 µM	–
1.14 µM	–	O=C(COc1cccc(Br)c1)Nc1ccccc1C(=O)O	–	–
0.18 µM	17 µM	CC(=O)c1cc(Cl)c(F)cc1NCC(=O)Nc1ccccc1C(=O)O	> 137 µM	–
> 37 µM	–	O=C(COc1ccccc1)Nc1ccccc1C(=O)O	–	–
0.08 µM	3.1 µM	CC(=O)c1cc(Cl)c(C)cc1NCC(=O)Nc1ccccc1C(=O)O	> 139 µM	–
0.57 µM	> 11 µM	COc1cc(Cl)ccc1OCC(=O)Nc1ccccc1C(=O)O	> 115 µM	–
5.2 µM	–	O=C(COc1ccc(F)cc1)Nc1ccccc1C(=O)O	–	–
0.11 µM	> 11 µM	CC(=O)c1cc(Cl)c(F)cc1OCC(=O)Nc1ccccc1C(=O)O	> 115 µM	–
1.5 µM	> 11 µM	CC(=O)c1cc(F)ccc1OCC(=O)Nc1ccccc1C(=O)O	> 115 µM	–
0.57 µM	> 11 µM	Cc1cc(Cl)ccc1OCC(=O)Nc1ccccc1C(=O)O	> 115 µM	–
4.4 µM	–	O=C(CSc1ccc(Cl)cc1)Nc1ccccc1C(=O)O	–	–
0.53 µM	> 11 µM	CC(=O)c1cc(Cl)ccc1OCC(=O)Nc1ccccc1C(=O)O	> 115 µM	–
50 µM	–	C[C@@H](Oc1ccc(Cl)cc1)C(=O)Nc1ccccc1C(=O)O	–	–
> 28 µM	–	O=C(COc1ccc(Cl)cc1)Nc1ccc(C(=O)O)cc1	–	–
0.23 µM	12 µM	CC(=O)c1cc(Cl)ccc1NCC(=O)Nc1ccccc1C(=O)O	> 144 µM	–
0.11 µM	43 µM	CC(=O)c1cc(Br)ccc1NCC(=O)Nc1ccccc1C(=O)O	> 128 µM	–
